# Assay results: publication PMC4065498 (Chemical research in toxicology, 2010)
# How the values were obtained:
# recombinant human CES1 = biological target: T1, recombinant human CES1 (Homo sapiens, UniProt P23141); format: biochemical; conditions: 2AG substrate
# T1 sequence (P23141 18-567): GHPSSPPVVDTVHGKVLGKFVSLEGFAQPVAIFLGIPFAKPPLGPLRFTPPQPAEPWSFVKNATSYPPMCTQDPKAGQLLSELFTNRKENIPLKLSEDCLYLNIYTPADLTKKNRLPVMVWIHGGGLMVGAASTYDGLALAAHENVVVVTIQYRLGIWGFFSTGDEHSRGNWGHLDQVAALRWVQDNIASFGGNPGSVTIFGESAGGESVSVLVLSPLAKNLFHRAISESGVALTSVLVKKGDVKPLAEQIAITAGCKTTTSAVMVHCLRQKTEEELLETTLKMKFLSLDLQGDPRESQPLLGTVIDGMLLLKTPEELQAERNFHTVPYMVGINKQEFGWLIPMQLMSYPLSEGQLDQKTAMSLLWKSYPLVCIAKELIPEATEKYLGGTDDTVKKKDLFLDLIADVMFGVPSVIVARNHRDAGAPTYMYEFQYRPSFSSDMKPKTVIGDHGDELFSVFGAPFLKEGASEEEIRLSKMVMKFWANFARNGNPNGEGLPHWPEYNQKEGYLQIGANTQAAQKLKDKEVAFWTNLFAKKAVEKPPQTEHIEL
# [1] = system: 31-32kDa enzyme in THP1 lysates; test: Activity-based protein profiling with FP-biotin in THP1 lysate: 31-32kDa enzyme; format: biochemical, human
# How it was run: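 THP1 monocyte lysate (1 mg/ml protein in 50 mM Tris-HCl, pH 7.4) was labelled with 2 μM FP-biotin for 1 h at room temperature. Irreversible inhibitors were preincubated for 30 min (37°C) before the probe. For the reversible inhibitor, lysate received inhibitor, then 0.2 μM FP-biotin for 7.5 min, short of full labelling. Reactions were stopped in reducing SDS loading buffer (95°C, 5 min), run on SDS-PAGE and blotted with avidin-HRP.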
# THP1 macrophages = test: PG-G and 2AG levels in LPS-primed THP1 macrophages stimulated with ionomycin; format: cell-based, human; conditions: oxon 1 μM, ionomycin 5 μM
# THP1 foam cells = test: Endogenous 2AG produced by cholesterol-loaded THP1 macrophages; format: cell-based, human; conditions: 24 h
# recombinant human MAGL = biological target: T2, recombinant human MAGL (Homo sapiens, UniProt Q99685); format: biochemical; conditions: 2AG substrate
# T2 sequence (Q99685 1-303): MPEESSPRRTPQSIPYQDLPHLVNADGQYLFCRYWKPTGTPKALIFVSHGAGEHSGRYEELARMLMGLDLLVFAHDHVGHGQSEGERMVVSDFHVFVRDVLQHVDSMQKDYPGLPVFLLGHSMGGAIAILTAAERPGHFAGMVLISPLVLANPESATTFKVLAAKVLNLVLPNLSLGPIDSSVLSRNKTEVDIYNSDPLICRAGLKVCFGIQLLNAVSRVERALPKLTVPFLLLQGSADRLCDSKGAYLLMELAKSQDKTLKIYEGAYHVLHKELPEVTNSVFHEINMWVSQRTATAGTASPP
# [2] = system: lipid glyceryl ester hydrolase activities of THP1 monocyte lysates
substance,measurement,setting,value
chlorpyrifos oxon [CPO],inhibition of recombinant CES1 (in words),recombinant human CES1,potently inhibit
same,concentration needed to reduce activity of the 31-32kDa enzyme toward FP-biotin,[1],> 10 µM
same,"PGF2α-G, PGE2-G, and 2AG levels compared to vehicle-treated cells following ionomycin stimulation",THP1 macrophages,significantly elevated
same,amount of 2AG in culture medium relative to control group,THP1 foam cells; oxon 1 μM,2.5 fold
same,amount of 2AG in culture medium relative to control group,THP1 foam cells; oxon 10 μM,8.1 fold
same,inhibition of recombinant MAGL (in words),recombinant human MAGL,potently inhibit
same,inhibition of PGE2-G hydrolysis activity in THP1 cell lysate,[2]; oxon 1 μM,near complete inhibition
same,inhibition of hydrolysis of exogenous 2AG in THP1 lysate,"[2]; oxon 1 μM, 2AG 10 μM",49%
same,inhibition of 2AG hydrolysis activity in THP1 lysate,[2]; oxon 10 μM,72%
same,knock down of 2AG hydrolysis activity in THP1 monocyte lysate,[2]; oxon 500 μM,94%
